Fh CTSL1 inh – blocks F. hepatica cathepsin L1 in PFM18AAP counter-screen. inhibition, % at 5.96 µM. AID 1906. recombinant F. hepatica cathepsin L1, Z-Leu-Arg-MCA fluorescence. hit rate 0.49% among 300,000;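 active means inhibition above the mean of all tested compounds plus 3 SD, set per screening campaign, cut at about 17% in these data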;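 further: 0% = plate median of test compound wells and 100% = 1 µM Z-Phe-Ala-diazomethylketone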
Hep lipid drop – hepatic lipid droplet formation modulation; hit rate 0.4% among 240,000; AID 1656; AML12 mouse hepatocytes, oleate lipid droplets, BODIPY imaging; inhibition, % at 6.5 µM;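 active means lipid droplet intensity inhibited by at least 50%, with more than 500 cells counted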
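Material – AML12 mouse liver cells · Also added – oleate loading, 100 µM · Compound dosing – 6.5 µM single-point dosing · Times – overnight treatment with compound plus oleate · Measured by – fluorescence imaging, 20x objective, two fields per well · Read-out – percent inhibition of filter-corrected integrated lipid droplet intensity per well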
p-CIP stab down – p/CIP protein destabilization; Q05BA5; F442A p/CIP-EGFP cells, EGFP fluorescence, 16 h; decrease of EGFP signal, % at 10 µM; hit rate 0.01% among 290,000;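 active means EGFP signal decrease of at least 30% at 10 µM or well 3 SD below plate mean, unless failing retest; inactive means the rest, including hits failing retest or dose response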
Arr AP2 block – human beta-arrestin and AP2 interaction inhibition; inhibition, % at 10 µM; hit rate 0.31% among 340,000; FITC-arrestin peptide / GST-AP2 beads, flow cytometry; AP2 beta2 appendage carries R879A mutation;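 active means inhibition above a set limit, near 3 SD of compounds lacking own fluorescence, cut at about 54% in these data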;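 further: plate controls were DMSO wells for no effect and 5 µM unlabelled arrestin peptide for full effect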
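system = GST-tagged AP2 beta2-adaptin appendage (R879A) on 4 µm glutathione beads | reagent = FITC-labelled arrestin peptide probe, 50 nM final | schedule = compound with beads 12 min RT, then probe 1 h RT | signal = HyperCyt-sampled flow cytometry, FL1 channel, ex 488/em 535 nm | read-out = percent response from loss of bead-bound FITC fluorescence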
* hit, by the source's call; / = no result given. This is a sample that favours compounds with a hit; in the whole collection about 1% have one here.

SMILES	Fh CTSL1 inh	Hep lipid drop	p-CIP stab down	Arr AP2 block
COc1cccc(NC(=O)C(C)SCc2ccccc2)c1 (stereo not drawn)	-2	-14	-10	-11
COc1cccc(C(C(=O)NC(C)(C)C)N(CCC(C)C)C(=O)CCC(=O)Nc2cc(C)on2)c1OC (stereo not drawn)	4	-6	-3	43
COc1ccc(C(=O)Nc2ccc3c(c2)n(C)c(=O)n3C)cc1OC	0	4	6	46
CCOC(=O)C(C(=O)OCC)c1cc(Br)c2noc3c2c1C(=O)c1ccccc1-3	2	/	-217	94*
Cc1ccc(C)c(N=Nc2ccc(O)c3ncccc23)c1	2	29	-3	103*
CN(Cc1ccccc1)C(=O)CN1C(=O)NC2(CCCC2)C1=O	/	/	/	-2
COc1ccc(-n2ncc(C(C)NS(=O)(=O)c3cc(F)ccc3C)c2C)cc1 (stereo not drawn)	/	-6	-19	-8
CC(C)C(=O)NNC(=O)CSc1ncnc2c1cnn2-c1ccccc1Cl	44*	2	-6	9
CCN(CC)S(=O)(=O)c1ccc(NC(=S)NC(=O)C2CCC2)cc1	/	-2	-2	4
O=C1C2C3C=CC(C3)C2C(=O)N1CNc1ccc(O)cc1 (stereo not drawn)	71*	/	3	/
CCC(C)(C)n1nnnc1C(C(C)C)N1CCN(C(=O)c2ccco2)CC1 (stereo not drawn)	-1	5	4	-7
Cn1c(OCc2ccco2)nc2c1c(=O)n(Cc1ccc(Cl)c(Cl)c1)c(=O)n2C	4	-1	-10	81*
COC(=O)CN(C)C(=O)c1ccc(OC)c(OC2CCN(C(C)C)CC2)c1	52*	6	-80	11
O=C(CCl)Nc1cc(-c2ccccc2)nn1-c1ccccc1	68*	-16	-2	6
O=C(CC(c1ccco1)C1CCCCC1=O)c1ccco1 (stereo not drawn)	64*	/	-12	-3
O=C(CNC(=O)C1CCCCC1)OCc1cc(=O)oc2ccc3ccccc3c12	29*	13	-1	10
CCC(=O)N1c2ccccc2NC2=C(C(=O)CC(c3ccco3)C2)C1c1ccco1 (stereo not drawn)	1	-25	-10	8
O=C(Nc1ccccc1F)c1ccc2nc(N3C(=O)CCC3=O)sc2c1	3	/	12	11
Clc1ccccc1-c1nnc2sc(-c3ccc4c(c3)OCO4)nn12	1	8	5	7
CC1CCCN(S(=O)(=O)c2ccc(NC(=O)CNC3CCCC3)cc2)C1 (stereo not drawn)	-2	-14	4	6
Cc1ccc(NC2=C(NCCO)C(=O)c3ccccc3C2=O)cc1	8	59*	-8	-3
N/C(CCS(=O)(=O)c1ccc(Cl)cc1)=N\OC(=O)c1ccccc1C(F)(F)F	19*	-4	-11	26
CCOc1ccc(CCNC(=O)COC(=O)c2ccccc2O)cc1OCC	-4	42	-4	-7
CC(C(=O)NNS(=O)(=O)c1cccc(C(F)(F)F)c1)n1nnc(N2CCOCC2)n1 (stereo not drawn)	59*	15	1	15
Cc1ccc(-n2ncc3c(SCC(=O)NNC(=O)C(C)C)ncnc32)cc1	-4	0	-12	-3
SMILES	Fh CTSL1 inh	Hep lipid drop	p-CIP stab down	Arr AP2 block
CCOc1ccc2nc(N/C(N)=N/C(=S)Nc3ccc(C)c(C)c3)nc(C)c2c1	4	-2	-6	7
CCN1CCN(c2ccc(NC(=O)c3cccnc3)cc2Cl)CC1	-1	/	2	14
CCCCNC(=O)CC1N=C2c3ccccc3N=C(SCC(=O)Nc3ccc(OC)cc3)N2C1=O (stereo not drawn)	0	/	46*	-6
Cn1cnnc1SCc1ccc(-c2ccc(Br)cc2)o1	60*	/	-21	-6
COc1ccc(-c2cc(C(=O)OCC(=O)NC3CC3)c3ccccc3n2)cc1	/	/	/	4
CN(C)c1ccc(C(=O)/C=C/c2ccccc2)cc1	2	16	8	/
CNC(=O)C1CCN(S(=O)(=O)c2c(C)noc2/C=C/N(C)C)CC1	4	14	-8	-17
Cc1cc(C(=O)CS(=O)(=O)c2ccccc2)cc(C)c1O	2	/	5	6
Cc1ccc(/C=N/NC(=S)N2CCOCC2)cc1	28*	-8	4	-1
Cc1c(C#N)c(NC(=O)CCl)n(Cc2cccs2)c1C	51*	-32	-22	-1
COCCSc1ccccc1C(=O)Nc1cccnc1	5	2	-2	-6
CC(C)OC(=O)CSc1nnc(-c2ccc(Cl)cc2Cl)o1	21*	19	1	16
COc1ccc(C2CC(c3cccs3)=NN2c2nc(-c3ccccc3)cs2)cc1OC (stereo not drawn)	34*	9	-13	4
O=C(Nc1ncccn1)C1c2ccccc2Oc2ccccc21	0	-2	-11	-1
O=C(CNC(=O)c1ccccc1)OCC(=O)N1N=C(c2ccc(Cl)cc2)CC1c1ccco1 (stereo not drawn)	20*	31	-6	1
CCOC(=O)C(C(=O)OCC)N(C#N)c1nc(N(C)C)nc(N(C)C)n1	65*	-7	-10	12
O=C(O)[C@H](Cc1ccccc1)NC(=O)N1CCN(c2ccccc2)CC1	17*	4	-4	-6
COc1ccc(C2CC(c3cccs3)=NN2S(C)(=O)=O)cc1OC (stereo not drawn)	-1	6	-4	-26
CCN(CC)S(=O)(=O)c1ccc(/C=C/C(=O)OCC(=O)NCc2ccc3c(c2)OCO3)cc1	1	4	-7	-19
CCC(NC(=O)Nc1nnc(C(F)(F)F)s1)(C(F)(F)F)C(F)(F)F	-1	/	30*	-16
CCc1nn(CC(=O)NCCCN(CC)Cc2ccccc2)c(=O)c2cc3sccc3n12	-3	-30	4	10
COc1ccc(C(C[N+](=O)[O-])c2c(C)[nH]n(-c3ccccc3)c2=O)cc1 (stereo not drawn)	98*	6	-18	-18
COc1ccc(NC(=O)CN2CCC(C(N)=O)CC2)cc1	2	5	-13	-9
CCOc1ccc(N=NC2C(=O)N(C(N)=S)N=C2C)cc1 (stereo not drawn)	8	-2	-4	-16
CC(C)(C)OC(=O)N[C@@H](Cc1ccccc1)c1nnc(SCC(=O)O)o1	29*	/	-6	32
SMILES	Fh CTSL1 inh	Hep lipid drop	p-CIP stab down	Arr AP2 block
Oc1oc(-c2ccccc2)nc1/C=N/c1nccs1	45*	-7	2	12
CCOc1ccc(/C=N/Nc2ccc(C(F)(F)F)cc2[N+](=O)[O-])cc1O	1	74*	-11	2
Cn1c(CS/C(N)=N/N=C/c2ccccc2)c(Br)c(=O)n1-c1ccccc1	37*	-16	-2	0
O=C(CSc1nnc2ccc(-c3ccncc3)nn12)c1cccs1	-2	4	-10	-2
O=C(O)CCC1c2cc3c4cc2OC2Oc5cc6c(cc51)C(CCC(=O)O)c1cc5c7cc1OC(O6)c1cc6cc(c1)Oc1cc(cc(C(=O)O)c1)Oc1cc8cc(c1)C(Oc1cc(c(cc1C5CCC(=O)O)C3CCC(=O)O)OC(O4)c1cc(cc(c1)Oc1cc(cc(C(=O)O)c1)O8)Oc1cc(cc(C(=O)O)c1)Oc1cc(cc2c1)Oc1cc(cc(C(=O)O)c1)O6)O7 (stereo not drawn)	22*	/	/	/
O=C(CS(=O)(=O)c1cn(CC(=O)N2CCOCC2)c2ccccc12)Nc1ccccc1	3	14	-7	-5

Source: PubChem
